This is an account of results in ChEMBL document CHEMBL1131139, “Synthesis and antibacterial activity of ketolides (6-O-methyl-3-oxoerythromycin derivatives): a new class of antibacterials highly potent against macrolide-resistant and -susceptible respiratory pathogens” (1998).

Molecules are shown by their SMILES. Values after ≈ are worked out from the molar mass of the structure shown.

Common to all, as to assay type: functional
Test [1] concerns Escherichia coli. Nature of the test: In vitro inhibitory activity against Escherichia coli (250 UC5). The procedure, abridged:
(§1)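 Two-fold agar dilution on Mueller-Hinton agar (pH 7.4). Inoculum from overnight plate cultures suspended in Mueller-Hinton broth, adjusted to 10^9 CFU/mL, diluted 1:200 and spotted by multipoint inoculator at about 10^4 CFU/spot. Plates incubated 37 °C for 20 h. MIC taken as lowest concentration with no visible growth.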

The test system of test [2] is Haemophilus influenzae. As to the kind of experiment: In vitro inhibitory activity against Haemophilus influenzae (351CB12). The procedure, abridged:
as §1

The subject of test [3] is Haemophilus influenzae. Nature of the test: In vitro inhibitory activity against Haemophilus influenzae (351HT3). The procedure, abridged: as §1
Test [4] relates to Staphylococcus epidermidis. As to the kind of experiment: In vitro inhibitory activity against Staphylococcus epidermidis (EryRi 012GO11i). The procedure, abridged: as §1
The test system of test [5] is Staphylococcus aureus. As to the kind of experiment: In vitro inhibitory activity against Staphylococcus aureus (011UC4). In short, it runs like this: as §1
Test [6] deals with Staphylococcus aureus. Nature of the test: In vitro inhibitory activity against Staphylococcus aureus (EryRi 011GO25i). In short, it runs like this: as §1
Test [7] relates to Streptococcus pneumoniae. Nature of the test: In vitro inhibitory activity against Streptococcus pneumoniae (032UC1). In short, it runs like this: as §1
Test [8] deals with Streptococcus pneumoniae. Nature of the test: In vitro inhibitory activity against Streptococcus pneumoniae (EryRc 030SJ1). In short, it runs like this: as §1
Test [9] relates to Streptococcus pneumoniae. Nature of the test: In vitro inhibitory activity against Streptococcus pneumoniae (EryRi 030SJ5i). The procedure, abridged: as §1
The subject of test [10] is Streptococcus pyogenes. Nature of the test: In vitro inhibitory activity against Streptococcus pyogenes (02A1UC1). In short, it runs like this:
as §1

In test [11] the test system is Staphylococcus aureus. As to the kind of experiment: In vitro inhibitory activity against Staphylococcus aureus (EryRc 011CB20). The procedure, abridged: as §1

Take `CC[C@H]1OC(=O)[C@H](C)C(=O)[C@H](C)[C@@H](O[C@@H]2O[C@H](C)C[C@H](N(C)C)[C@H]2O)[C@](C)(OC)C[C@@H](C)C(=O)[C@H](C)[C@H]2N(CCCCc3ccnc4c(OC)cccc34)C(=O)O[C@]12C`: the MIC in [1] worked out at 40 µg/mL (≈ 48.4 µM); in [2] it was 2.5 µg/mL (≈ 3.03 µM); in test [3], 2.5 µg/mL (≈ 3.03 µM); in test [4] it was 0.08 µg/mL (≈ 0.0968 µM); in [5], 0.08 µg/mL (≈ 0.0968 µM); in [6] it was 0.3 µg/mL (≈ 0.363 µM). Also, the MIC stood at 0.02 µg/mL (≈ 0.0242 µM) in test [7]; 20 µg/mL (≈ 24.2 µM) in test [8]; 0.08 µg/mL (≈ 0.0968 µM) in test [9]; 0.02 µg/mL (≈ 0.0242 µM) in test [10]; 40 µg/mL (≈ 48.4 µM) in [11].

As to `CC[C@H]1OC(=O)[C@H](C)C(=O)[C@H](C)[C@@H](O[C@@H]2O[C@H](C)C[C@H](N(C)C)[C@H]2O)[C@](C)(OC)C[C@@H](C)C(=O)[C@H](C)[C@H]2N(CCCCc3ccccc3)C(=O)O[C@]12C`, the MIC was found to be 40 µg/mL (≈ 53.7 µM) in test [1]; 2.5 µg/mL (≈ 3.36 µM) in test [2]; 1.2 µg/mL (≈ 1.61 µM) in test [3]; 0.04 µg/mL (≈ 0.0537 µM) in test [4]; 0.08 µg/mL (≈ 0.107 µM) in test [5]; 0.15 µg/mL (≈ 0.201 µM) in test [6]. Also, the MIC in [7] came out at 0.02 µg/mL (≈ 0.0268 µM); in [8], 0.15 µg/mL (≈ 0.201 µM); in test [9] it was 0.3 µg/mL (≈ 0.403 µM); in [10] it was 0.02 µg/mL (≈ 0.0268 µM); in [11] it was 40 µg/mL (≈ 53.7 µM).

Turning to `CC[C@H]1OC(=O)[C@H](C)C(=O)[C@H](C)[C@@H](O[C@@H]2O[C@H](C)C[C@H](N(C)C)[C@H]2O)[C@](C)(OC)C[C@@H](C)/C(=N\OC2CCNC2)[C@H](C)[C@@H](O)[C@]1(C)O` (stereo partly drawn), the MIC in test [1] turned out to be 40 µg/mL (≈ 59.5 µM); in test [2] it was 5 µg/mL (≈ 7.44 µM); in test [3] it was 10 µg/mL (≈ 14.9 µM); in test [4], 6 µg/mL (≈ 8.93 µM); in test [5], 0.15 µg/mL (≈ 0.223 µM); in test [6], 5 µg/mL (≈ 7.44 µM). Also, the MIC in test [7] was 0.02 µg/mL (≈ 0.0298 µM); in [8], 10 µg/mL (≈ 14.9 µM); in test [9], 40 µg/mL (≈ 59.5 µM); in test [10], 0.04 µg/mL (≈ 0.0595 µM); in test [11], 40 µg/mL (≈ 59.5 µM).

Regarding `CC[C@H]1OC(=O)[C@H](C)C(=O)[C@H](C)[C@@H](O[C@@H]2O[C@H](C)C[C@H](N(C)C)[C@H]2O)[C@](C)(OC)C[C@@H](C)C(=O)[C@H](C)[C@H]2N(CCN(C)Cc3ccccc3)C(=O)O[C@]12C`, the MIC in test [1] is 40 µg/mL (≈ 52.6 µM); in [2], 2.5 µg/mL (≈ 3.29 µM); in test [3] it was 5 µg/mL (≈ 6.58 µM); in test [4], 0.15 µg/mL (≈ 0.197 µM); in test [5] it was 0.15 µg/mL (≈ 0.197 µM); in [6], 0.6 µg/mL (≈ 0.789 µM). In addition, the MIC in test [7] worked out at 0.02 µg/mL (≈ 0.0263 µM); in [8], 10 µg/mL (≈ 13.2 µM); in test [9], 0.3 µg/mL (≈ 0.395 µM); in test [10], 0.04 µg/mL (≈ 0.0526 µM); in test [11] it was 40 µg/mL (≈ 52.6 µM).

With `CC[C@H]1OC(=O)[C@H](C)C(=O)[C@H](C)[C@@H](O[C@@H]2O[C@H](C)C[C@H](N(C)C)[C@H]2O)[C@](C)(OC)C[C@@H](C)C(=O)[C@H](C)[C@@H](O)[C@]1(C)O`, the MIC in test [1] worked out at 40 µg/mL (≈ 68.1 µM); in test [2] it was 20 µg/mL (≈ 34 µM); in [3] it was 20 µg/mL (≈ 34 µM); in test [4], 5 µg/mL (≈ 8.51 µM); in test [5], 0.3 µg/mL (≈ 0.51 µM); in [6] it was 40 µg/mL (≈ 68.1 µM). Moreover, the MIC was 0.15 µg/mL (≈ 0.255 µM) in [7]; 40 µg/mL (≈ 68.1 µM) in [8]; 40 µg/mL (≈ 68.1 µM) in test [9]; 0.6 µg/mL (≈ 1.02 µM) in test [10]; 40 µg/mL (≈ 68.1 µM) in test [11].

Consider `CC[C@H]1OC(=O)[C@H](C)C(=O)[C@H](C)[C@@H](O[C@@H]2O[C@H](C)C[C@H](N(C)C)[C@H]2O)[C@](C)(OC)C[C@@H](C)/C(=N\OCc2ccccc2)[C@H](C)[C@@H](O)[C@]1(C)O`, for which the MIC came to 40 µg/mL (≈ 57.7 µM) in [1]; 40 µg/mL (≈ 57.7 µM) in test [2]; 40 µg/mL (≈ 57.7 µM) in [3]; 40 µg/mL (≈ 57.7 µM) in [4]; 2.5 µg/mL (≈ 3.61 µM) in test [5]; 40 µg/mL (≈ 57.7 µM) in test [6]. The MIC is 0.3 µg/mL (≈ 0.433 µM) in [7]; 40 µg/mL (≈ 57.7 µM) in test [8]; 40 µg/mL (≈ 57.7 µM) in [9]; 0.6 µg/mL (≈ 0.866 µM) in test [10]; 40 µg/mL (≈ 57.7 µM) in [11].

For the compound `CC[C@H]1OC(=O)[C@H](C)C(=O)[C@H](C)[C@@H](O[C@@H]2O[C@H](C)C[C@H](N(C)C)[C@H]2O)[C@](C)(OC)C[C@@H](C)C(=O)[C@@H](C)[C@H]2N(N)C(=O)O[C@]12C`, the MIC in [1], in [2], in test [3], in test [4], in test [5] and in test [6] was 40 µg/mL (≈ 63.7 µM) throughout. In addition, the MIC in test [7] worked out at 5 µg/mL (≈ 7.96 µM); in test [8], 40 µg/mL (≈ 63.7 µM); in [9], 40 µg/mL (≈ 63.7 µM); in test [10] it was 2.5 µg/mL (≈ 3.98 µM); in [11] it was 40 µg/mL (≈ 63.7 µM).

`CC[C@H]1OC(=O)[C@H](C)C(=O)[C@H](C)[C@@H](O[C@@H]2O[C@H](C)C[C@H](N(C)C)[C@H]2O)[C@](C)(OC)C[C@@H](C)/C(=N\OCCN2CCC2)[C@H](C)[C@@H](O)[C@]1(C)O`: the MIC in [1] was found to be 40 µg/mL (≈ 58.3 µM); in test [2], 10 µg/mL (≈ 14.6 µM); in test [3] it was 40 µg/mL (≈ 58.3 µM); in test [4] it was 5 µg/mL (≈ 7.29 µM); in test [5], 0.6 µg/mL (≈ 0.875 µM); in [6], 2.5 µg/mL (≈ 3.64 µM). Further, the MIC in test [7] came out at 20 µg/mL (≈ 29.2 µM); in [8], 0.3 µg/mL (≈ 0.437 µM); in test [9], 2.5 µg/mL (≈ 3.64 µM); in test [10], 0.04 µg/mL (≈ 0.0583 µM); in test [11] it was 40 µg/mL (≈ 58.3 µM).
